GAA850 FXN act: increases GAA850 frataxin promoter reporter activity; activation, % at 6 µM; HEK293 lucGAA850 FXN promoter luciferase reporter, 24 h; percent of 10 µM SAHA response; actives 0.56% (n = 360,000); AID 540364;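 active means activation above the average of all compounds screened plus 3 SD, cutoff fixed separately per campaign, cut at about 7.5% in these data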
JMJD2C inh: blocks human GASC-1 demethylase activity | Q9H3R0 | GST-JMJD2C(1-420) H3K9me3 demethylation, DELFIA europium | inhibition, % at 2.35 µM | actives 0.069% (n = 330,000);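 active means more than half of a compound's replicate wells show inhibition beyond 50%, single wells judged on their own value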;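 further: signal counts dimethyl H3K9 product captured on neutravidin plate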
SR-BI HDL uptake: blocks mouse SR-BI lipid uptake from DiI-HDL | Q61009 | inhibition, % at 12.5 µM | actives 0.96% (n = 320,000) | ldlA[mSR-BI] CHO cells, DiI-HDL uptake fluorescence, 3 h;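 active means mean replicate inhibition of at least 70% and a set share of replicates each scoring 70 or more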
AHR activator: activates the human aryl hydrocarbon receptor. actives 2.5% (n = 320,000). AHR-responsive luciferase reporter cells, luminescence. activation, % at 5 µM. AID 2796. P35869; in the data active means activation above about 47%
SR-BI DiI-HDL act: SR-BI HDL lipid transfer activation; CHO ldlA[mSR-BI] cells, DiI-HDL uptake fluorescence, 3 h; 100 = double the neutral-control signal; activation, % at 12.5 µM; actives 0.096% (n = 320,000);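 active means mean replicate activation of at least 60% and every replicate at or above 60%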
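Test system: SR-BI-overexpressing, LDLR-lacking CHO cells; Medium: Ham's F12 with 0.5% BSA, HEPES 25 mM, pH 7.4; Schedule: 3 h, 37 °C; Technique: bottom-read fluorescence, 550/595 nm.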
AHR act cf: confirmation of human aryl hydrocarbon receptor activators; shares compounds with AHR activator; human cells, AHR-responsive luciferase reporter, luminescence; activation, % at 9 µM; actives 87% (n = 2,300); AID 2845; in the data active means activation above about 49%;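 further: HepG2 hepatoma cells carrying a DRE-driven firefly luciferase reporter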
PXR act counter: counter-screen for AHR activators: human PXR activators; shares compounds with AHR activator; activation, % at 11.6 µM; cell-based PXR reporter, luciferase luminescence; AID 434939; actives 88% (n = 2,300); in the data active means activation above about 11%;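 further: human hepatoma DPX-2 cells expressing full-length human PXR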
Target sequence (O75469 whole entry, looked up): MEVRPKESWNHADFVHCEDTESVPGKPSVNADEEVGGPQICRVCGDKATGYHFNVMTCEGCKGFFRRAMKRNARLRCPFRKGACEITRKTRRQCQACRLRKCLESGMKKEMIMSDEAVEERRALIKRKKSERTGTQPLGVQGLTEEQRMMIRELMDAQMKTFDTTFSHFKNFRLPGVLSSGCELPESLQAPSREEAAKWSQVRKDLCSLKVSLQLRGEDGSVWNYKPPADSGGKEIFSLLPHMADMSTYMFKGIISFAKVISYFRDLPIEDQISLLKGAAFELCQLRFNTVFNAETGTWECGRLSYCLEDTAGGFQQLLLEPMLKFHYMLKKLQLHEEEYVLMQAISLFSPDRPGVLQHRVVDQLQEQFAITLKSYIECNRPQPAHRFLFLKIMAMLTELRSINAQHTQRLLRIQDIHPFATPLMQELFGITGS
Large screens that a line does not name were inactive (follow-up assays come after a bar, where shown). Hits are enriched below; roughly 3.7% of the tested compounds scored in any of these assays.

CS(=O)(=O)Nc1cccc(NC(=O)c2cccc3c(-c4cccnc4)coc23)c1	none (no result: JMJD2C inh, SR-BI HDL uptake, AHR activator, SR-BI DiI-HDL act)
Cc1ccccc1N=C1NC(=O)/C(=C/c2cccn2C)S1	none
O=C1c2ccccc2NC(c2ccc(Br)s2)N1O (stereo not given)	AHR activator 80 (no result: GAA850 FXN act, SR-BI HDL uptake, SR-BI DiI-HDL act) | AHR act cf 81 | PXR act counter 25
O=[N+]([O-])c1ccc(Cl)cc1CNc1ccc(F)c(F)c1	AHR activator 106 | AHR act cf 80 | PXR act counter 20
Cc1sc2ncnc(NCCCn3ccnc3)c2c1C	AHR activator 127 | AHR act cf 102 | PXR act counter 22
O=C1CN(C(=O)CNCc2ccccc2Cl)c2ccccc2N1	AHR activator 88 (no result: SR-BI HDL uptake, SR-BI DiI-HDL act) | AHR act cf 61 | PXR act counter 39
Cc1ccc(-c2[nH]c(-c3ccc(Cl)cc3)nc2SCC(=O)NCC2CCCO2)cc1 (stereo not given)	AHR activator 108 | AHR act cf 84 | PXR act counter 86
CC(O)CNc1nc(Cl)c(C#N)s1 (stereo not given)	none
CC(C)CSc1oc(-c2ccco2)nc1S(=O)(=O)c1ccccc1	none
COc1ccc(S(=O)(=O)Nc2cc3c(C(C)=O)c(C)oc3c3ccccc23)cc1	AHR activator 92 | AHR act cf 76 | PXR act counter 255
O=C(CSc1nc(-c2ccccc2Cl)ns1)Nc1ccc2c(c1)OCO2	AHR activator 87 (no result: JMJD2C inh) | AHR act cf 72 | PXR act counter 17
Cc1ccc(CN2CC(=O)N3[C@H]4c5cc(C)ccc5OC[C@@H]4[C@H](c4ccccc4)[C@]3(C)C2=O)cc1	none
COc1cccc(/C=N/NC(=O)c2cc3c(OC)ccc(OC)c3[nH]2)c1O	SR-BI HDL uptake 144, AHR activator 84 | AHR act cf inactive | PXR act counter inactive
NC(=O)c1c(NC(=O)c2cccnc2Cl)sc2c1CCCC2	AHR activator 103 | AHR act cf inactive | PXR act counter inactive
C[C@H](NC(=O)[C@@H]1CSC2c3ccccc3C(=O)N21)C(=O)NCCc1ccccc1 (stereo not given in full)	AHR activator 124 | AHR act cf 107 | PXR act counter 59
Cc1nccn1-c1ccc(C=O)cc1	none
COC(=O)c1sccc1-c1ccc(C(=O)Nc2cccc(Cl)c2)o1	GAA850 FXN act 8.3, AHR activator 104 | AHR act cf 74 | PXR act counter 25
Cc1ccc(Cn2nc(C)c(/C=N/NC(=O)c3cccnc3)c2C)cc1	none
COc1ccccc1-c1nnc(SC(C)C(=O)NCC2CCCO2)n1C (stereo not given)	none (no result: JMJD2C inh, AHR activator)
Cc1nc2c(c(=O)n1CCC1=CCCCC1)c1nc3ccccc3nc1n2/N=C/c1ccccc1	none
CCn1c2ccccc2c2cc(NC(=O)COc3ccccc3)ccc21	AHR activator 100 | AHR act cf 89 | PXR act counter 60
Cc1cc(C)nc(NS(=O)(=O)c2ccc(NC(=O)Cc3ccccc3F)cc2)n1	none (no result: SR-BI HDL uptake, SR-BI DiI-HDL act)
Clc1ccc(Nc2nc3ccccc3n3nnnc23)cc1	AHR activator 81 | AHR act cf 104 | PXR act counter 50
COc1ccc(CCN2CC(C(=O)Nc3cc(S(C)(=O)=O)ccc3Cl)CC2=O)cc1OC (stereo not given)	none (no result: JMJD2C inh, AHR activator)
Cn1nc(C(=O)Nc2nc3ccccc3[nH]2)c2ccccc2c1=O	AHR activator 98 | AHR act cf 73 | PXR act counter 19
N#Cc1cccc2c1-c1ccccc1/C2=N/NC(N)=S	AHR activator 139 | AHR act cf 117 | PXR act counter 44
CC(C)CNC(=S)N(CCCO)Cc1cc2cc3c(cc2[nH]c1=O)OCO3	AHR activator 92 | AHR act cf 100 | PXR act counter 19
Cc1occc1C(=O)Nc1ccc2c(c1)OCO2	AHR activator 125 | AHR act cf 51 | PXR act counter 47
COC(=O)[C@@]1(Cc2ccc(F)cc2)[C@H]2c3cc(C(=O)N4CCCC4)n(Cc4ccc(C(F)(F)F)nc4)c3C[C@H]2CN1C(=O)c1ccccc1	none (no result: GAA850 FXN act, SR-BI HDL uptake, SR-BI DiI-HDL act)
N/C(Cc1nc(-c2ccc(F)cc2)cs1)=N\O	none
Cc1c(C(=O)O/N=C(\N)c2ccccn2)cccc1[N+](=O)[O-]	AHR activator 97 | AHR act cf 92 | PXR act counter 12
CCS(=O)(=O)Nc1cccc(C2=NN(C(C)=O)C(c3cccs3)C2)c1 (stereo not given)	none
Cc1ccccc1NC(=O)c1cc2ccccc2o1	AHR activator 103 | AHR act cf 122 | PXR act counter 14
COc1ccccc1-c1nc(-c2ccc(Br)o2)no1	AHR activator 91 | AHR act cf 131 | PXR act counter 58
Cc1cc(Nc2ccccc2F)n2nc(C)nc2n1	none
CC(C)COc1ccc(C(=O)Nc2ccc(NC(=O)c3ccco3)c(Cl)c2)cc1	none
CN(C)c1nc(Oc2ccc(OCCOc3ccccc3)nn2)nc(N(C)C)n1	none
Cc1cc(C(=O)Nc2ccc3c(c2)OCO3)cs1	AHR activator 130 | AHR act cf 90 | PXR act counter 43
CSCCC(NC(=O)c1ccco1)C(=O)NC1CCC(C)CC1 (stereo not given)	none
C#Cc1ccc(C(=O)Nc2cc(C(N)=O)ccc2N2CCOCC2)cc1	AHR activator 80 | AHR act cf 72 | PXR act counter 12
Cc1ccc(NC(=O)c2ccsc2)cc1NS(C)(=O)=O	JMJD2C inh inconclusive, AHR activator 84 | AHR act cf 95 | PXR act counter 33
COc1ccc(-c2cnnc(N/N=C/c3ccc(O)c(O)c3)n2)cc1	JMJD2C inh inconclusive
COc1cc2ccccc2cc1C(=O)Nc1ccc(Cc2ccncc2)cc1	none
c1cnc2c(OCc3nc4ccccc4[nH]3)cccc2c1	AHR activator 110 | AHR act cf 149 | PXR act counter 110
Cn1c(C(=O)N2CCC(C(N)=O)CC2)cc2cc(Cl)ccc21	AHR activator 101 | AHR act cf 116
Brc1ccc(-c2ccc(/C=N/Nc3nc4ccccc4[nH]3)o2)cc1	AHR activator 98 | AHR act cf 121 | PXR act counter 12
O=C(Nc1cccnc1)c1sc(Nc2ccccc2F)nc1-c1ccccc1	none
c1ccc(-c2noc(-c3ccc4c(c3)OCO4)n2)cc1	AHR activator 87 | AHR act cf inactive | PXR act counter inactive
CC(NC(=O)COC(=O)COc1ccc(C(=O)c2ccccc2)cc1)c1ccccc1 (stereo not given)	none
COc1cc(/C=N/NC(=O)c2ccc(-c3ccccc3)cc2)cc(OC)c1OC	none
Cc1ccccc1Nc1nc(-c2ccccc2)c(C(=O)Nc2cccnc2)s1	SR-BI HDL uptake inconclusive, AHR activator 81 | AHR act cf 57 | PXR act counter 65
C(=N\Nc1nc2ccccc2[nH]1)/c1ccccc1	none
O=C(CCSCc1ccc(Cl)cc1)NCc1cccs1	none
CCCn1c(CNc2ccc(Br)cc2)nc2ccccc21	AHR activator 101 | AHR act cf 93 | PXR act counter 51
Cc1cccc(-n2ncc3c(NCCCn4ccnc4)ncnc32)c1	AHR activator 83 | AHR act cf 57 | PXR act counter 45

Compound activity: PubChem, several laboratories
